{
  "source": "paper PMC12928844",
  "about": "(Nature, 2025)",
  "key": {"[1]": {"tested_on": "NSD2 and H3K36me2 levels in cell lines", "assay": "Western blot after KRASi treatment", "type": "cell-based", "conditions": "100 nM sotorasib, 1 day"}, "K^cPC PDAC tumours": {"tested_on": "K^cPC PDAC tumours", "assay": "Autochthonous K^cPC PDAC mouse model treatment study", "type": "in vivo", "conditions": "2 weeks of treatment, 10 mg kg−1 daily", "method_in_brief": "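C57BL/6;129S1 mixed-background mice of both sexes, with littermates as controls. Control and monotherapy groups went through the same procedure but received vehicle. The survival end point was set by overall health criteria scoring, and health status and weight were checked daily.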"}, "K^c/cP LUAD tumour cells": {"tested_on": "K^c/cP LUAD tumour cells", "assay": "scRNA-seq tumour fitness score of K^c/cP tumours", "type": "in vivo, mouse", "conditions": "3 weeks of treatment", "method_in_brief": "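KC/CP lung tumour-bearing mice (mixed C57BL/6;129S1, both sexes, littermate controls) received test compound at 100 mg kg−1 once daily i.p. in 40% (2-hydroxypropyl)-β-cyclodextrin, or vehicle. Tumour cells were filtered through 70 μm strainers, given ACK red-cell lysis, washed and counted for scRNA-seq. Malignant cells were called by inferCNV against normal mouse lung alveolar cells.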"}, "K^c/cP LUAD tumours": {"tested_on": "K^c/cP LUAD tumours", "assay": "K^c/cP LUAD mouse model treatment study", "type": "in vivo", "conditions": "at humane end point; about 100 nodules per mouse at start"}},
  "data": [
    {"molecule": "C=CC(=O)N1CCN(c2nc(=O)n(-c3c(C)ccnc3C(C)C)c3nc(-c4c(O)cccc4F)c(F)cc23)[C@@H](C)C1", "note": "[KRASi, sotorasib]", "values": [
      {"measurement": "levels of NSD2 or H3K36me2 (western)", "setting": "[1]", "result": "does not impact"},
      {"measurement": "ERK1/2 phosphorylation in PDAC tumour lysates (western)", "setting": "K^cPC PDAC tumours", "result": "blocked ERK1 and ERK2 (ERK1/2) phosphorylation"},
      {"measurement": "tumour fitness score (scRNA-seq)", "setting": "K^c/cP LUAD tumour cells", "result": "decreased score"},
      {"measurement": "individual tumours (nodules) eliminated", "setting": "K^c/cP LUAD tumours", "result": "~75", "unit": "%"}
    ]}
  ]
}
